What was measured:
[1] = Cytotoxicity against human Raji cells assessed as cell viability at 10^-6 M; assay type: cell-based; conditions: read-out: Activity
[2] = Cytotoxicity against human Raji cells assessed as cell viability at 10^-7 M; assay type: cell-based; conditions: read-out: Activity
Human gammaherpesvirus 4 [3] = experiment: Induction of EBV-early antigen expressed in human Raji cells at 10^-6 M after 48 hrs by immunofluorescence assay relative to control; assay type: organism-based; conditions: human gammaherpesvirus 4, raji, 1 µM
How it was run: (§1)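 Raji B-lymphoblastoid cells (5 × 10^5/mL) in RPMI 1640 with 10% FBS, with 4 mM sodium n-butyrate as synergist and test compound at 10^-7 or 10^-6 M (final DMSO 0.4%). Incubated 48 h at 37 °C under 5% CO2. Smears were stained by indirect immunofluorescence using NPC patient serum and FITC anti-human IgG. At least 500 cells counted; % EA-positive recorded; n = 3, SEM.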

Human gammaherpesvirus 4 [4] = experiment: Induction of EBV-early antigen expressed in human Raji cells at 10^-7 M after 48 hrs by immunofluorescence assay relative to control; assay type: organism-based; conditions: human gammaherpesvirus 4, raji, 0.1 µM; how it was run: as §1
PC-3 = experiment: Growth inhibition of human PC3 cells after 48 hrs by sulforhodamine B assay; assay type: functional; conditions: PC-3, 48 h
How it was run: (§2)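 Yamori 39-line human cancer panel, NCI method with modifications. Cells plated in RPMI 1640 plus 5% FBS, attached overnight, then exposed 48 h to compound at 10^-8, 10^-7, 10^-6, 10^-5 and 10^-4 M. Sulforhodamine B staining read at 525 nm; % growth = 100[(T−T0)/(C−T0)] from duplicate-point averages, with T0 the time-zero absorbance. GI50 is the concentration giving 50.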

DU-145 = experiment: Growth inhibition of human DU145 cells after 48 hrs by sulforhodamine B assay; assay type: functional; conditions: DU-145, 48 h; how it was run: as §2
MKN-74 = experiment: Growth inhibition of human MKN74 cells after 48 hrs by sulforhodamine B assay; assay type: functional; conditions: MKN-74, 48 h; how it was run: as §2
MKN-28 = experiment: Growth inhibition of human MKN28 cells after 48 hrs by sulforhodamine B assay; assay type: functional; conditions: MKN-28, 48 h; how it was run: as §2
MKN-45 = experiment: Growth inhibition of human MKN45 cells after 48 hrs by sulforhodamine B assay; assay type: functional; conditions: MKN-45, 48 h; how it was run: as §2
MKN-7 = experiment: Growth inhibition of human MKN7 cells after 48 hrs by sulforhodamine B assay; assay type: functional; conditions: MKN-7, 48 h; how it was run: as §2
St-4 = experiment: Growth inhibition of human St-4 cells after 48 hrs by sulforhodamine B assay; assay type: functional; conditions: St-4, 48 h; how it was run: as §2
[5] = Growth inhibition of human MKN1 cells after 48 hrs by sulforhodamine B assay; assay type: functional; conditions: MKN-1, 48 h; how it was run: as §2
[6] = Growth inhibition of human RXF631L cells after 48 hrs by sulforhodamine B assay; assay type: functional; conditions: RXF 631, 48 h; how it was run: as §2
ACHN = experiment: Growth inhibition of human ACHN cells after 48 hrs by sulforhodamine B assay; assay type: functional; how it was run: as §2
OVCAR-8 = experiment: Growth inhibition of human OVCAR8 cells after 48 hrs by sulforhodamine B assay; assay type: functional; conditions: OVCAR-8, 48 h; how it was run: as §2
SK-OV-3 = experiment: Growth inhibition of human SKOV3 cells after 48 hrs by sulforhodamine B assay; assay type: functional; conditions: SK-OV-3, 48 h; how it was run: as §2
OVCAR-5 = experiment: Growth inhibition of human OVCAR5 cells after 48 hrs by sulforhodamine B assay; assay type: functional; conditions: OVCAR-5, 48 h; how it was run: as §2
OVCAR-3 = experiment: Growth inhibition of human OVCAR3 cells after 48 hrs by sulforhodamine B assay; assay type: functional; conditions: OVCAR-3, 48 h; how it was run: as §2
OVCAR-4 = experiment: Growth inhibition of human OVCAR4 cells after 48 hrs by sulforhodamine B assay; assay type: functional; conditions: OVCAR-4, 48 h; how it was run: as §2
DMS-114 = experiment: Growth inhibition of human DMS114 cells after 48 hrs by sulforhodamine B assay; assay type: functional; conditions: DMS-114, 48 h; how it was run: as §2
LOX IMVI = experiment: Growth inhibition of human LOXIMVI cells after 48 hrs by sulforhodamine B assay; assay type: functional; how it was run: as §2
A549 = experiment: Growth inhibition of human A549 cells after 48 hrs by sulforhodamine B assay; assay type: functional; conditions: A549, 48 h; how it was run: as §2
DMS-273 = experiment: Growth inhibition of human DMS273 cells after 48 hrs by sulforhodamine B assay; assay type: functional; conditions: DMS-273, 48 h; how it was run: as §2
NCI-H460 = experiment: Growth inhibition of human NCI-H460 cells after 48 hrs by sulforhodamine B assay; assay type: functional; conditions: NCI-H460, 48 h; how it was run: as §2
NCI-H226 = experiment: Growth inhibition of human NCI-H226 cells after 48 hrs by sulforhodamine B assay; assay type: functional; conditions: NCI-H226, 48 h; how it was run: as §2
NCI-H522 = experiment: Growth inhibition of human NCI-H522 cells after 48 hrs by sulforhodamine B assay; assay type: functional; conditions: NCI-H522, 48 h; how it was run: as §2
HCT-116 = experiment: Growth inhibition of human HCT116 cells after 48 hrs by sulforhodamine B assay; assay type: functional; conditions: HCT-116, 48 h; how it was run: as §2
NCI-H23 = experiment: Growth inhibition of human NCI-H23 cells after 48 hrs by sulforhodamine B assay; assay type: functional; conditions: NCI-H23, 48 h; how it was run: as §2
HCT-15 = experiment: Growth inhibition of human HCT15 cells after 48 hrs by sulforhodamine B assay; assay type: functional; conditions: HCT-15, 48 h; how it was run: as §2
KM12 = experiment: Growth inhibition of human KM12 cells after 48 hrs by sulforhodamine B assay; assay type: functional; conditions: KM12, 48 h; how it was run: as §2
HT-29 = experiment: Growth inhibition of human HT-29 cells after 48 hrs by sulforhodamine B assay; assay type: functional; conditions: HT-29, 48 h; how it was run: as §2
SNB-78 = experiment: Growth inhibition of human SNB78 cells after 48 hrs by sulforhodamine B assay; assay type: functional; conditions: SNB-78, 48 h; how it was run: as §2
[7] = Growth inhibition of human HCC2998 cells after 48 hrs by sulforhodamine B assay; assay type: functional; conditions: HCC 2998, 48 h; how it was run: as §2
SF-539 = experiment: Growth inhibition of human SF539 cells after 48 hrs by sulforhodamine B assay; assay type: functional; conditions: SF-539, 48 h; how it was run: as §2
SNB-75 = experiment: Growth inhibition of human SNB75 cells after 48 hrs by sulforhodamine B assay; assay type: functional; conditions: SNB-75, 48 h; how it was run: as §2
SF-295 = experiment: Growth inhibition of human SF295 cells after 48 hrs by sulforhodamine B assay; assay type: functional; conditions: SF-295, 48 h; how it was run: as §2
U-251 = experiment: Growth inhibition of human U251 cells after 48 hrs by sulforhodamine B assay; assay type: functional; conditions: U-251, 48 h; how it was run: as §2
SF-268 = experiment: Growth inhibition of human SF268 cells after 48 hrs by sulforhodamine B assay; assay type: functional; conditions: SF-268, 48 h; how it was run: as §2
MCF7 = experiment: Growth inhibition of human MCF7 cells after 48 hrs by sulforhodamine B assay; assay type: functional; conditions: MCF7, 48 h; how it was run: as §2
MDA-MB-231 = experiment: Growth inhibition of human MDA-MB-231 cells after 48 hrs by sulforhodamine B assay; assay type: functional; conditions: MDA-MB-231, 48 h; how it was run: as §2
[8] = Growth inhibition of human BSY1 cells after 48 hrs by sulforhodamine B assay; assay type: functional; conditions: BSY-1, 48 h; how it was run: as §2
[9] = Growth inhibition of human HBC5 cells after 48 hrs by sulforhodamine B assay; assay type: functional; conditions: HBC5, 48 h; how it was run: as §2
[10] = Growth inhibition of human HBC4 cells after 48 hrs by sulforhodamine B assay; assay type: functional; conditions: HBC4, 48 h; how it was run: as §2
[11] = Octanol-water partition coefficient, log P of the compound by HPLC analysis; assay type: physicochemical
How it was run: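 log P was estimated from HPLC retention, with column dead time measured using unretained formamide.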

[12] = molecular target: T1, Protein kinase C delta type (Homo sapiens, UniProt Q05655); experiment: Inhibition of [3H]PDBu binding to PKCdelta-C1A domain peptide (unknown origin)
How it was run: (§3)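 Competitive [3H]PDBu binding used 14 or 40 nM PKCδ C1 peptide and 20 nM [3H]PDBu (19.6 Ci/mmol), in 50 mM Tris-maleate (pH 7.4 at 4 °C) with 50 µg/mL phosphatidylserine, 3 mg/mL bovine γ-globulin and varied inhibitor concentrations. IC50 was taken as 50% inhibition of specific binding. Ki was derived by the Sharkey–Blumberg method.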

[13] = molecular target: T1, Protein kinase C delta type; experiment: Inhibition of [3H]PDBu binding to PKCdelta-C1B domain peptide (unknown origin); how it was run: as §3

T1 sequence (Q05655 whole entry, the tested form may be a part): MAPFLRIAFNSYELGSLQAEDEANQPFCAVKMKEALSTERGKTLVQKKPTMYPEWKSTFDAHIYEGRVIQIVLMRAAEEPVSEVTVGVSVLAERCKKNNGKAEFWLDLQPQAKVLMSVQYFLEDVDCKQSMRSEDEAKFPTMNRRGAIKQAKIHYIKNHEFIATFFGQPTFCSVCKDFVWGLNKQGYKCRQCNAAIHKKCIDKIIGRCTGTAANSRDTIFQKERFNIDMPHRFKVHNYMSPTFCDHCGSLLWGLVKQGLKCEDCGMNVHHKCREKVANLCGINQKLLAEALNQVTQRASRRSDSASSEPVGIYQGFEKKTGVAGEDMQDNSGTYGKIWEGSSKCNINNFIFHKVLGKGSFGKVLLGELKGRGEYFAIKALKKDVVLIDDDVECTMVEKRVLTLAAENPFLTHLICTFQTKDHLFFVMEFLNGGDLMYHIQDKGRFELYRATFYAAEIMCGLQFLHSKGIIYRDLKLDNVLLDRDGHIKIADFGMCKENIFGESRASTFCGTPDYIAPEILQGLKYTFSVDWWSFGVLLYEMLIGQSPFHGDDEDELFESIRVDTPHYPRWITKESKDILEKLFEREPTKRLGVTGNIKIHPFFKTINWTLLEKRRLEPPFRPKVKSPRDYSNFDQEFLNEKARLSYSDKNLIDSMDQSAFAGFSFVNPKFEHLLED

Structure (SMILES): CC(=O)Nc1ccc(CCCC[C@@H]2C[C@@H]3C[C@@]4(O[C@H](CCC4(C)C)CC(=O)O[C@@H](CO)CC(=O)O3)O2)cc1O
- viability at 1 µM [1]: 60%
- viability at 0.1 µM [2]: 60%
- Activity (Human gammaherpesvirus 4 [3]): 2.4%
- Activity (Human gammaherpesvirus 4 [4]): 2.4%
- GI50 (PC-3): 20.9 µM
- GI50 (DU-145): 29.5 µM
- GI50 (MKN-74): 33.1 µM
- GI50 (MKN-28): 2.57 µM
- GI50 (MKN-45): 28.8 µM
- GI50 (MKN-7): 30.2 µM
- GI50 (St-4): 2.14 µM
- GI50 [5]: 34.7 µM
- GI50 [6]: 28.8 µM
- GI50 (ACHN): 26.3 µM
- GI50 (OVCAR-8): 44.7 µM
- GI50 (SK-OV-3): 34.7 µM
- GI50 (OVCAR-5): 20.4 µM
- GI50 (OVCAR-3): 23.4 µM
- GI50 (OVCAR-4): 37.2 µM
- GI50 (DMS-114): 20.9 µM
- GI50 (LOX IMVI): 12.9 µM
- GI50 (A549): 15.1 µM
- GI50 (DMS-273): 0.933 µM
- GI50 (NCI-H460): 20.4 µM
- GI50 (NCI-H226): 26.9 µM
- GI50 (NCI-H522): 25.7 µM
- GI50 (HCT-116): 31.6 µM
- GI50 (NCI-H23): 33.9 µM
- GI50 (HCT-15): 33.9 µM
- GI50 (KM12): 31.6 µM
- GI50 (HT-29): 19.5 µM
- GI50 (SNB-78): 51.3 µM
- GI50 [7]: 13.8 µM
- GI50 (SF-539): 30.2 µM
- GI50 (SNB-75): 41.7 µM
- GI50 (SF-295): 13.2 µM
- GI50 (U-251): 26.9 µM
- GI50 (SF-268): 43.7 µM
- GI50 (MCF7): 40.7 µM
- GI50 (MDA-MB-231): 16.6 µM
- GI50 [8]: 26.3 µM
- GI50 [9]: 46.8 µM
- GI50 [10]: 2.45 µM
- logP [11]: 2.7
- Ki [12]: 0.29 µM
- Ki [13]: 0.036 µM

Structure (SMILES): COc1cccc(CCCC[C@@H]2C[C@@H]3C[C@@]4(O[C@H](CCC4(C)C)CC(=O)O[C@@H](CO)CC(=O)O3)O2)c1
- viability at 1 µM [1]: 60%
- viability at 0.1 µM [2]: 60%
- Activity (Human gammaherpesvirus 4 [3]): 5.2%
- Activity (Human gammaherpesvirus 4 [4]): 2.6%
- GI50 (PC-3): 12 µM
- GI50 (DU-145): 13.8 µM
- GI50 (MKN-74): 15.8 µM
- GI50 (MKN-28): 15.1 µM
- GI50 (MKN-45): 9.55 µM
- GI50 (MKN-7): 19.1 µM
- GI50 (St-4): 2.51 µM
- GI50 [5]: 11.5 µM
- GI50 [6]: 13.8 µM
- GI50 (ACHN): 11.5 µM
- GI50 (OVCAR-8): 17 µM
- GI50 (SK-OV-3): 16.2 µM
- GI50 (OVCAR-5): 13.5 µM
- GI50 (OVCAR-3): 12.6 µM
- GI50 (OVCAR-4): 15.8 µM
- GI50 (DMS-114): 11 µM
- GI50 (LOX IMVI): 11 µM
- GI50 (A549): 4.9 µM
- GI50 (DMS-273): 11 µM
- GI50 (NCI-H460): 2.57 µM
- GI50 (NCI-H226): 11.7 µM
- GI50 (NCI-H522): 11.5 µM
- GI50 (HCT-116): 13.5 µM
- GI50 (NCI-H23): 13.5 µM
- GI50 (HCT-15): 18.2 µM
- GI50 (KM12): 13.8 µM
- GI50 (HT-29): 11.2 µM
- GI50 (SNB-78): 17.4 µM
- GI50 [7]: 7.94 µM
- GI50 (SF-539): 10 µM
- GI50 (SNB-75): 14.5 µM
- GI50 (SF-295): 10.2 µM
- GI50 (U-251): 17 µM
- GI50 (SF-268): 14.1 µM
- GI50 (MCF7): 16.2 µM
- GI50 (MDA-MB-231): 6.61 µM
- GI50 [8]: 13.8 µM
- GI50 [9]: 18.6 µM
- GI50 [10]: 1.7 µM
- logP [11]: 4.4
- Ki [12]: 0.33 µM
- Ki [13]: 0.0097 µM

Source: ChEMBL document CHEMBL2380295, “Structure-activity studies on the side chain of a simplified analog of aplysiatoxin (aplog-1) with anti-proliferative activity” (Bioorg Med Chem, 2013)
